Experimental data reported in ChEMBL document CHEMBL4699573, “Design, Synthesis, and Pharmacological Evaluation of Analogues Derived from the PLEV Tetrapeptide as Protein-Protein Interaction Modulators of Voltage-Gated Sodium Channel 1.6” (J Med Chem, 2020).
Values belong to the compound of their own block, whether it stands above or below them. The source made the active and inactive calls. No cut-off for these calls is given here. Starred links: 1 amine or outer side, 2 acyl side, 3 side chain; linkers in the order of their positions; H or OH if unused. Residues, ends and D or L forms follow the SMILES beside them. *: point of attachment. Adamantane1carbonyl = O=C(C12CC3CC(CC(C3)C1)C2)*; Benzenesulfonyl(4-F) = O=S(=O)(c1ccc(F)cc1)*; NH(1-Adamantyl) = C1C2CC3CC1CC(N*)(C2)C3; Cyclohexanecarbonyl = O=C(C1CCCCC1)*; Morpholide = C1CN(*)CCO1; Cbz = O=C(OCc1ccccc1)*; CO = O=C([*:1])[*:2]; NHCH2CH2OH = OCCN*; OtBu = CC(C)(C)O*; NEt2 = CCN(CC)*; X3 = OC1CN(*)C1; X1 = C#CCO*

Experiments:
HEK293 [1] = test: Modulation of recombinant human FGF141b (1 to 252 residues)-recombinant human Nav1.6 C-terminal tail (1763 to 1976 residues) protein-protein interaction expressed in HEK293 cells assessed as relative luminescence value at 50 uM measured at 2 mins interval for 20 mins by split-luciferase complementation assay relative to control; format: cell-based; conditions: time min 2-20
Method in brief: (§1)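 Double-stable HEK293 line expressing CLuc-FGF14 and CD4-Nav1.6-C-tail-NLuc, kept on G418 and puromycin. Cells seeded for 24 h, then given compound for 1 h in serum-free, phenol red-free DMEM/F12 with a final 0.5% DMSO: 50 μM for screening, 0.25–100 μM over eight concentrations for dose-response; n = 4. D-luciferin added and read every 2 min for 20 min at 37 °C. Peak luminescence expressed as percent of per-plate DMSO mean (n = 32). IC50 from four-parameter nonlinear fit. At least 3 experiments.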

HEK293 [2] = test: Inhibition of full-length Photinus pyralis luciferase transfected in HEK293 cells at 25 uM incubated for 1 hrs by split-luciferase complementation assay; format: cell-based
Method in brief: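 HEK293 cells transfected with full-length Photinus pyralis luciferase, then treated 1 h with 25 μM compound (n = 4) or 0.5% DMSO (n = 32). Luminescence read after D-luciferin addition, as in the LCA, normalized to per-plate DMSO controls. One-way ANOVA with Dunnett's test.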

HEK293 [3] = test: Cytotoxicity against HEK293 cells assessed as reduction in cell viability measured after 18 hrs by celltiter-blue assay; conditions: human, hek293, 18 h
[4] = Modulation of recombinant human FGF141b (1 to 252 residues)-recombinant human Nav1.6 C-terminal tail (1763 to 1976 residues) protein-protein interaction expressed in HEK293 cells measured at 2 mins interval for 20 mins by split-luciferase complementation assay; format: cell-based; method in brief: as §1
HEK293 [5] = test: Modulation of recombinant human FGF141b (1 to 252 residues)-recombinant human Nav1.6 C-terminal tail (1763 to 1976 residues) protein-protein interaction expressed in HEK293 cells measured at 2 mins interval for 20 mins by split-luciferase complementation assay relative to control; format: cell-based; conditions: filed as modulator, time min 2-20; method in brief: as §1
[6] = target: T1, Sodium channel protein type 8 subunit alpha (Homo sapiens, UniProt Q9UQD0); test: Binding affinity to human recombinant Nav1.6 C-terminal domain expressed in Escherichia coli BL21 assessed as dissociation constant by SPR analysis
Method in brief: (§2)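 Biacore T100 runs with FGF14 (17,896 RU) or Nav1.6 C-tail (6,800 RU) amine-coupled on CM5 at pH 5.5. Compounds at 0.195–200 μM in PBS, 0.005% Tween-20, 2% DMSO; 50 μL/min at 25 °C. 120 s association, 150 s dissociation, DMSO calibration, blank subtraction. Rates from a Langmuir 1:1 fit; KD averages the kinetic and steady-state values. At least duplicate experiments.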
Target sequence in this assay (Q9UQD0 whole entry, the tested form may be a part): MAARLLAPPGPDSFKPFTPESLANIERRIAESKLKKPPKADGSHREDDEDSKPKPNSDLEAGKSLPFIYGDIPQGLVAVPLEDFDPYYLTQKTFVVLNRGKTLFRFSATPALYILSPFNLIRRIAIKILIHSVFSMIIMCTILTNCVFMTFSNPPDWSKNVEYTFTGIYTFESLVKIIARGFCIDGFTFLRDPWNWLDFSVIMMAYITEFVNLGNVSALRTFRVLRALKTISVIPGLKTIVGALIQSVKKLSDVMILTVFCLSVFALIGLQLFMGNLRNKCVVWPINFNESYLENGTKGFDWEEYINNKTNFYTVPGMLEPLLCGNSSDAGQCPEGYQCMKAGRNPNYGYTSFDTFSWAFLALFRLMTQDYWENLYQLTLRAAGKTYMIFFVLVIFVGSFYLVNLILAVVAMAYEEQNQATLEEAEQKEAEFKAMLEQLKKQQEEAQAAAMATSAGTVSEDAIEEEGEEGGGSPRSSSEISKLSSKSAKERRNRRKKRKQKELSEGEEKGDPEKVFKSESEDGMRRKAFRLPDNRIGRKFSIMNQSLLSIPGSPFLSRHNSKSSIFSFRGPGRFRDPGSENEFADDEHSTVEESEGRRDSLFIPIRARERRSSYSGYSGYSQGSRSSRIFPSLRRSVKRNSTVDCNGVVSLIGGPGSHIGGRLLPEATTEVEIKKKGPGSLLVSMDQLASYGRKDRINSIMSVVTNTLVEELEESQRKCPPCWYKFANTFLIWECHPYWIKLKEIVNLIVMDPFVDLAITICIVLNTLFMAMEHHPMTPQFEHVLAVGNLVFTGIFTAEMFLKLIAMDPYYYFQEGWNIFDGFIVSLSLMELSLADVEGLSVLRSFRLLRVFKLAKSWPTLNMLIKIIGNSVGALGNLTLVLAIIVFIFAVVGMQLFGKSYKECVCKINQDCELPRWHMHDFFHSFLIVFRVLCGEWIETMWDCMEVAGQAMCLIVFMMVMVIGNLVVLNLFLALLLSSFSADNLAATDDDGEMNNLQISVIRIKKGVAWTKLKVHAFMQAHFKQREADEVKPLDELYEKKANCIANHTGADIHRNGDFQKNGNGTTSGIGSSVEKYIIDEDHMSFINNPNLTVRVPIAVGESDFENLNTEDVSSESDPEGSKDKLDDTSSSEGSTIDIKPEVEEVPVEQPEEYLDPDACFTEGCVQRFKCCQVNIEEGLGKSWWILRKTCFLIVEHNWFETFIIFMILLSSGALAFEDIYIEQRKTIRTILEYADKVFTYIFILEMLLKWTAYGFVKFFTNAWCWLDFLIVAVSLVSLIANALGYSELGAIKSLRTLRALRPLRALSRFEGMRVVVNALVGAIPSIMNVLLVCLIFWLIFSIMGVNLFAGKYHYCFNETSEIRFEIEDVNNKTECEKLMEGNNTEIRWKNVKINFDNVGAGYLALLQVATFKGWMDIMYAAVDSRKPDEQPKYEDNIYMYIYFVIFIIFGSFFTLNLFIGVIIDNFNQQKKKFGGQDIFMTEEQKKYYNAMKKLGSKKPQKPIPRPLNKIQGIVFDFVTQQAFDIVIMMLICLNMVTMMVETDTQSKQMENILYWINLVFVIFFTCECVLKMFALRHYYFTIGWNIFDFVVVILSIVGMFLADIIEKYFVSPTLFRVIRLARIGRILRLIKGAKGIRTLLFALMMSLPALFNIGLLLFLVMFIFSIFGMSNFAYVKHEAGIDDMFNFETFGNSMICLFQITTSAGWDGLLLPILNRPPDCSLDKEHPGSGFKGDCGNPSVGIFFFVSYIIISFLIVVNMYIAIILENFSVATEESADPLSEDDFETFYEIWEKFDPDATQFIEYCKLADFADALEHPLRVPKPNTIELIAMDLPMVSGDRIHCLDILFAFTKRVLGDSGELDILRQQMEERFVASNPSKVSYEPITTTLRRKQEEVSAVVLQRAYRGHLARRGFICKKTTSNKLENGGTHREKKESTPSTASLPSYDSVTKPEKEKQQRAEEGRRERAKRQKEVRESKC

[7] = target: T2, Fibroblast growth factor 14 (Homo sapiens) (UniProt Q92915); test: Binding affinity to human recombinant FGF14 expressed in Escherichia coli BL21 assessed as association rate constant by SPR analysis; conditions: filed as modulator; method in brief: as §2
T2 sequence (whole entry): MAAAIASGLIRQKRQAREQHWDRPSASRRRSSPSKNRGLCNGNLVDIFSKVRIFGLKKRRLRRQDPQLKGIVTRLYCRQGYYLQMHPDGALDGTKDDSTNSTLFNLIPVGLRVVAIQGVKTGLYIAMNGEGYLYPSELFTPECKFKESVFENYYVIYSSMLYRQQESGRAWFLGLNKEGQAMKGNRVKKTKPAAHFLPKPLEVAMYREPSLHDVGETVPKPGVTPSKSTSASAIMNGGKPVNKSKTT

[8] = target: T1, Sodium channel protein type 8 subunit alpha; test: Binding affinity to human recombinant Nav1.6 C-terminal domain expressed in Escherichia coli BL21 assessed as association rate constant by SPR analysis; conditions: filed as modulator; method in brief: as §2
Target sequence in this assay (Q9UQD0 whole entry, looked up, the tested form may be a part): as the sequence (Q9UQD0 whole entry, the tested form may be a part) above

[9] = target: T2, Fibroblast growth factor 14 (Homo sapiens); test: Binding affinity to human recombinant FGF14 expressed in Escherichia coli BL21 assessed as assessed as induction of protein denaturation by measuring change in melting temperature at 50 uM by fluorescent dye based thermal shift assay; conditions: filed as modulator
[10] = target: T1, Sodium channel protein type 8 subunit alpha; test: Binding affinity to human recombinant Nav1.6 C-terminal domain expressed in Escherichia coli BL21 assessed as dissociation rate constant by SPR analysis; conditions: filed as modulator; method in brief: as §2
Target sequence in this assay (Q9UQD0 whole entry, looked up, the tested form may be a part): as the sequence (Q9UQD0 whole entry, the tested form may be a part) above

[11] = target: T1, Sodium channel protein type 8 subunit alpha; test: Binding affinity to human recombinant Nav1.6 C-terminal domain expressed in Escherichia coli BL21 assessed as assessed as induction of protein denaturation by measuring change in melting temperature at 10 uM by fluorescent dye based thermal shift assay; conditions: filed as modulator, dose 50.0 µM
Target sequence in this assay (Q9UQD0 whole entry, looked up, the tested form may be a part): as the sequence (Q9UQD0 whole entry, the tested form may be a part) above

[12] = target: T3, Fibroblast growth factor 14 (Homo sapiens, UniProt Q92915); test: Binding affinity to human recombinant FGF14 expressed in Escherichia coli BL21 assessed as dissociation constant by SPR analysis; method in brief: as §2
T3 sequence (Q92915 whole entry): T2 sequence (whole entry)

SMILES: CNC(=O)[C@@H](NC(=O)[C@H](CCC(=O)OC(C)(C)C)NC(=O)[C@H](CC(C)C)NC(=O)[C@@H]1CCCN1C(=O)OCc1ccccc1)C(C)C (Cbz-PLE(OtBu)V-NHMe)
Activity (HEK293 [1]): 103%

SMILES: CC(C)C[C@H](NC(=O)[C@@H]1CCCN1C(=O)OCc1ccccc1)C(=O)N[C@@H](CCC(=O)OC(C)(C)C)C(=O)N[C@H](C(=O)NC12CC3CC(CC(C3)C1)C2)C(C)C (Cbz-PLE(OtBu)V-{NH(1-Adamantyl)})
Activity (HEK293 [1]): 81.5%

SMILES: CC(C)C[C@H](NC(=O)[C@@H]1CCCN1C(=O)OCc1ccccc1)C(=O)N[C@@H](CCC(=O)OC(C)(C)C)C(=O)N[C@H](C(N)=O)C(C)C (Cbz-PLE(OtBu)V-NH2)
Activity (HEK293 [1]): 112%

SMILES: CC(=O)N1CCC[C@H]1C(=O)N[C@@H](CC(C)C)C(=O)N[C@@H](CCC(=O)O)C(=O)N[C@H](C(N)=O)C(C)C (Ac-PLEV-NH2)
Activity (HEK293 [1]): 79.4%

SMILES: CC(C)C[C@H](NC(=O)[C@@H]1CCCN1S(=O)(=O)c1ccc(F)cc1)C(=O)N[C@@H](CCC(=O)OC(C)(C)C)C(=O)N[C@H](C(N)=O)C(C)C ({Benzenesulfonyl(4-F)}-PLE(OtBu)V-NH2)
Activity (HEK293 [1]): 86.4%

SMILES: CCN(CC)C(=O)[C@@H](NC(=O)[C@H](CCC(=O)OC(C)(C)C)NC(=O)[C@H](CC(C)C)NC(=O)[C@@H]1CCCN1C(=O)OCc1ccccc1)C(C)C (Cbz-PLE(OtBu)V-NEt2)
Activity (HEK293 [1]): 92.3%

SMILES: CC(C)C[C@H](NC(=O)[C@@H]1CCCN1C(=O)OCc1ccccc1)C(=O)N[C@@H](CCC(=O)OC(C)(C)C)C(=O)N[C@H](C(=O)N1CC(O)C1)C(C)C (Cbz-PLE(OtBu)V-X3)
Activity (HEK293 [1]): 112%

SMILES: CC(C)C[C@H](NC(=O)[C@@H]1CCCN1C(=O)OCc1ccccc1)C(=O)N[C@@H](CCC(=O)OC(C)(C)C)C(=O)N[C@H](C(=O)N1CCOCC1)C(C)C (Cbz-PLE(OtBu)V-Morpholide)
Activity (HEK293 [1]): 72%

IC50 [4]: 22.4 µM
SMILES: COC(=O)[C@@H](NC(=O)[C@H](CCC(=O)OC(C)(C)C)NC(=O)[C@H](CC(C)C)NC(=O)[C@@H]1CCCN1C(=O)OCc1ccccc1)C(C)C (Cbz-PLE(OtBu)V-OMe)
inhibition (HEK293 [2]): inactive | Activity (HEK293 [1]; filed as modulator): 39.8% | Activity (HEK293 [3]): Non-Toxic | Efficacy (HEK293 [5]): 93.3%

SMILES: CC(C)C[C@H](NC(=O)[C@@H]1CCCN1C(=O)OCc1ccccc1)C(=O)N[C@@H](CCC(=O)OC(C)(C)C)C(=O)N[C@H](C(=O)NCCO)C(C)C (Cbz-PLE(OtBu)V-NHCH2CH2OH)
Activity (HEK293 [1]): 118%

SMILES: CC(C)C[C@H](NC(=O)[C@@H]1CCCN1C(=O)NC12CC3CC(CC(C3)C1)C2)C(=O)N[C@@H](CCC(=O)OC(C)(C)C)C(=O)N[C@H](C(N)=O)C(C)C ({NH(1-Adamantyl)-CO}-PLE(OtBu)V-NH2)
Activity (HEK293 [1]): 83.5%

SMILES: C#CCOC(=O)[C@@H](NC(=O)[C@H](CCC(=O)OC(C)(C)C)NC(=O)[C@H](CC(C)C)NC(=O)[C@@H]1CCCN1C(=O)C12CC3CC(CC(C3)C1)C2)C(C)C (Adamantane1carbonyl-PLE(OtBu)V-X1)
Kd [6]: > 200 µM | K [7]: 2.58 10^4/M/s | K [8]: 1.26 10^5/M/s | inhibition (HEK293 [2]): inactive | Activity (HEK293 [1]; filed as modulator): 5.1% | Activity (HEK293 [3]): Non-Toxic | ΔTm [9]: -1.85 °C | IC50 [4]: 13.8 µM | K [10]: 1.45 10^-3/s | ΔTm [11]: -0.15 °C | Efficacy (HEK293 [5]): 96.6% | Kd [12]: 14.7 µM

SMILES: CC(C)C[C@H](NC(=O)[C@@H]1CCCN1C(=O)C1CCCCC1)C(=O)N[C@@H](CCC(=O)OC(C)(C)C)C(=O)N[C@H](C(N)=O)C(C)C (Cyclohexanecarbonyl-PLE(OtBu)V-NH2)
Activity (HEK293 [1]): 104%
